The text below walks through data of ChEMBL document CHEMBL3259614, “Design, synthesis, and structure-activity relationship studies of novel fused heterocycles-linked triazoles with good activity and water solubility” (J Med Chem, 2014).

SMILES strings stand for the structures. ≈ marks a conversion by molar mass, not a printed value.

The first test has as its system Candida parapsilosis. In words: Antimicrobial activity against Candida parapsilosis 22019 after 24 hrs by serial dilution method. The class given is functional. The settings on record: Lodderomyces parapsilosis, 22019, 24 h. The method, boiled down:
(§1)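 Broth serial dilution MIC in 96-well plates following NCCLS/CLSI methods. Compounds were dissolved in DMSO and serially diluted in growth medium, with incubation at 35 °C. […] C. parapsilosis 22019 served as the quality-control strain in each assay.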
As to `C[C@@H](N1CCc2nc(-c3ccsc3)sc2C1)[C@](O)(Cn1cncn1)c1ccc(F)cc1F`, the MIC was found to be 0.25 µg/mL (≈ 0.528 µM).
Compound `C[C@@H](N1CCc2nc(-c3cccc(F)c3)sc2C1)[C@](O)(Cn1cncn1)c1ccc(F)cc1F` displayed an MIC of 2 µg/mL (≈ 4.12 µM).
The compound `Cc1cccc(-c2nc3c(s2)CN([C@H](C)[C@](O)(Cn2cncn2)c2ccc(F)cc2F)CC3)c1` gave an MIC of 1 µg/mL (≈ 2.08 µM).
As for `C[C@@H](N1CCc2nc(-c3cccc(Br)c3)sc2C1)[C@](O)(Cn1cncn1)c1ccc(F)cc1F`, the MIC was 2 µg/mL (≈ 3.66 µM).
`COc1cccc(-c2nc3c(s2)CN([C@H](C)[C@](O)(Cn2cncn2)c2ccc(F)cc2F)CC3)c1` returned an MIC of 1 µg/mL (≈ 2.01 µM).
Still for that read-out and setting: the same measure for `C[C@@H](N1CCc2nc(-c3ccc(C#N)cc3)sc2C1)[C@](O)(Cn1cncn1)c1ccc(F)cc1F`: 0.125 µg/mL (≈ 0.254 µM); for `C[C@@H](N1CCc2nc(-c3cccc(C#N)c3)sc2C1)[C@](O)(Cn1cncn1)c1ccc(F)cc1F`: 2 µg/mL (≈ 4.06 µM).

A further test has as its system Candida albicans. In words: Antimicrobial activity against Candida albicans Y0109 after 24 hrs by serial dilution method. The class given is functional. The conditions noted are these: Y0109, 24 h. In a few lines: as §1
Compound `C[C@@H](N1CCc2nc(-c3ccsc3)sc2C1)[C@](O)(Cn1cncn1)c1ccc(F)cc1F` showed an MIC of 0.25 µg/mL (≈ 0.528 µM).
In the case of `C[C@@H](N1CCc2nc(-c3cccc(F)c3)sc2C1)[C@](O)(Cn1cncn1)c1ccc(F)cc1F`, the lowest concentration to inhibit growth (MIC) was 2 µg/mL (≈ 4.12 µM).
Take `Cc1cccc(-c2nc3c(s2)CN([C@H](C)[C@](O)(Cn2cncn2)c2ccc(F)cc2F)CC3)c1`: inhibition of growth (MIC) required 2 µg/mL (≈ 4.15 µM).
For `C[C@@H](N1CCc2nc(-c3cccc(Br)c3)sc2C1)[C@](O)(Cn1cncn1)c1ccc(F)cc1F`, it took 2 µg/mL (≈ 3.66 µM) to inhibit growth (MIC).
The same measure, in the same setting: the same measure for `COc1cccc(-c2nc3c(s2)CN([C@H](C)[C@](O)(Cn2cncn2)c2ccc(F)cc2F)CC3)c1`: 1 µg/mL (≈ 2.01 µM).
Compound `C[C@@H](N1CCc2nc(-c3ccc(C#N)cc3)sc2C1)[C@](O)(Cn1cncn1)c1ccc(F)cc1F` showed a minimal inhibitory concentration (MIC) of 0.125 µg/mL (≈ 0.254 µM).
The compound `C[C@@H](N1CCc2nc(-c3cccc(C#N)c3)sc2C1)[C@](O)(Cn1cncn1)c1ccc(F)cc1F` had an MIC of 0.125 µg/mL (≈ 0.254 µM).

A further test relates to Candida albicans. In words: Antimicrobial activity against Candida albicans SC5314 after 24 hrs by serial dilution method. The class given is functional. The settings on record: SC5314, 24 h. In a few lines:
as §1
Regarding `C[C@@H](N1CCc2nc(-c3ccsc3)sc2C1)[C@](O)(Cn1cncn1)c1ccc(F)cc1F`, the MIC turned out to be 0.25 µg/mL (≈ 0.528 µM).
Still for that read-out and setting: under `C[C@@H](N1CCc2nc(-c3cccc(F)c3)sc2C1)[C@](O)(Cn1cncn1)c1ccc(F)cc1F` stands 2 µg/mL (≈ 4.12 µM).
On the same count and under the same terms, the same measure for `Cc1cccc(-c2nc3c(s2)CN([C@H](C)[C@](O)(Cn2cncn2)c2ccc(F)cc2F)CC3)c1`: 2 µg/mL (≈ 4.15 µM); for `C[C@@H](N1CCc2nc(-c3cccc(Br)c3)sc2C1)[C@](O)(Cn1cncn1)c1ccc(F)cc1F`: 2 µg/mL (≈ 3.66 µM).
Same read-out and setting: under `COc1cccc(-c2nc3c(s2)CN([C@H](C)[C@](O)(Cn2cncn2)c2ccc(F)cc2F)CC3)c1` stands 1 µg/mL (≈ 2.01 µM); under `C[C@@H](N1CCc2nc(-c3ccc(C#N)cc3)sc2C1)[C@](O)(Cn1cncn1)c1ccc(F)cc1F`, 0.0625 µg/mL (≈ 0.127 µM).
With `C[C@@H](N1CCc2nc(-c3cccc(C#N)c3)sc2C1)[C@](O)(Cn1cncn1)c1ccc(F)cc1F`, the lowest concentration to inhibit growth (MIC) was 0.125 µg/mL (≈ 0.254 µM). Against the preceding compound, the MIC is about 2-fold higher.

For another test, the system named is Aspergillus fumigatus. In words: Antimicrobial activity against Aspergillus fumigatus 7544 after 48 hrs by serial dilution method. The class given is functional. The conditions noted are these: Aspergillus fumigatus, 7544, 48 h. In a few lines:
as §1
`C[C@@H](N1CCc2nc(-c3ccsc3)sc2C1)[C@](O)(Cn1cncn1)c1ccc(F)cc1F`: the MIC was determined as 8 µg/mL (≈ 16.9 µM).
As for `C[C@@H](N1CCc2nc(-c3cccc(F)c3)sc2C1)[C@](O)(Cn1cncn1)c1ccc(F)cc1F`, the minimal inhibitory concentration (MIC) was found to be 32 µg/mL (≈ 65.9 µM).
`Cc1cccc(-c2nc3c(s2)CN([C@H](C)[C@](O)(Cn2cncn2)c2ccc(F)cc2F)CC3)c1` registered an MIC of 32 µg/mL (≈ 66.4 µM).
Still for that read-out and setting: under `C[C@@H](N1CCc2nc(-c3cccc(Br)c3)sc2C1)[C@](O)(Cn1cncn1)c1ccc(F)cc1F` stands 32 µg/mL (≈ 58.6 µM); under `COc1cccc(-c2nc3c(s2)CN([C@H](C)[C@](O)(Cn2cncn2)c2ccc(F)cc2F)CC3)c1`, 16 µg/mL (≈ 32.2 µM).
Still for that read-out and setting: under `C[C@@H](N1CCc2nc(-c3ccc(C#N)cc3)sc2C1)[C@](O)(Cn1cncn1)c1ccc(F)cc1F` stands 16 µg/mL (≈ 32.5 µM); under `C[C@@H](N1CCc2nc(-c3cccc(C#N)c3)sc2C1)[C@](O)(Cn1cncn1)c1ccc(F)cc1F`, 16 µg/mL (≈ 32.5 µM).

The next test concerns Cryptococcus neoformans. In words: Antimicrobial activity against Cryptococcus neoformans 32609 after 72 hrs by serial dilution method. The class given is functional. The settings on record: Cryptococcus neoformans, 32609, 72 h. The method, boiled down: as §1
With `C[C@@H](N1CCc2nc(-c3ccsc3)sc2C1)[C@](O)(Cn1cncn1)c1ccc(F)cc1F`, the lowest concentration to inhibit growth (MIC) was 0.25 µg/mL (≈ 0.528 µM).
On the same count and under the same terms, the same measure for `C[C@@H](N1CCc2nc(-c3cccc(F)c3)sc2C1)[C@](O)(Cn1cncn1)c1ccc(F)cc1F`: 2 µg/mL (≈ 4.12 µM); for `Cc1cccc(-c2nc3c(s2)CN([C@H](C)[C@](O)(Cn2cncn2)c2ccc(F)cc2F)CC3)c1`: 4 µg/mL (≈ 8.31 µM).
In the case of `C[C@@H](N1CCc2nc(-c3cccc(Br)c3)sc2C1)[C@](O)(Cn1cncn1)c1ccc(F)cc1F`, the MIC was found to be 4 µg/mL (≈ 7.32 µM).
Still for that read-out and setting: under `COc1cccc(-c2nc3c(s2)CN([C@H](C)[C@](O)(Cn2cncn2)c2ccc(F)cc2F)CC3)c1` stands 2 µg/mL (≈ 4.02 µM); under `C[C@@H](N1CCc2nc(-c3ccc(C#N)cc3)sc2C1)[C@](O)(Cn1cncn1)c1ccc(F)cc1F`, 0.125 µg/mL (≈ 0.254 µM); under `C[C@@H](N1CCc2nc(-c3cccc(C#N)c3)sc2C1)[C@](O)(Cn1cncn1)c1ccc(F)cc1F`, 1 µg/mL (≈ 2.03 µM).

The test system of the next test is Nakaseomyces glabratus. In words: Antimicrobial activity against Candida glabrata 537 after 24 hrs by serial dilution method. The class given is functional. The settings on record: Nakaseomyces glabratus, 537, 24 h. The method, boiled down:
as §1
As for `C[C@@H](N1CCc2nc(-c3ccsc3)sc2C1)[C@](O)(Cn1cncn1)c1ccc(F)cc1F`, the MIC is 0.25 µg/mL (≈ 0.528 µM).
Same read-out and setting: under `C[C@@H](N1CCc2nc(-c3cccc(F)c3)sc2C1)[C@](O)(Cn1cncn1)c1ccc(F)cc1F` stands 8 µg/mL (≈ 16.5 µM); under `Cc1cccc(-c2nc3c(s2)CN([C@H](C)[C@](O)(Cn2cncn2)c2ccc(F)cc2F)CC3)c1`, 4 µg/mL (≈ 8.31 µM); under `C[C@@H](N1CCc2nc(-c3cccc(Br)c3)sc2C1)[C@](O)(Cn1cncn1)c1ccc(F)cc1F`, 8 µg/mL (≈ 14.6 µM).
The same measure, in the same setting: under `COc1cccc(-c2nc3c(s2)CN([C@H](C)[C@](O)(Cn2cncn2)c2ccc(F)cc2F)CC3)c1` stands 1 µg/mL (≈ 2.01 µM); under `C[C@@H](N1CCc2nc(-c3ccc(C#N)cc3)sc2C1)[C@](O)(Cn1cncn1)c1ccc(F)cc1F`, 0.5 µg/mL (≈ 1.02 µM).
Still for that read-out and setting: the same measure for `C[C@@H](N1CCc2nc(-c3cccc(C#N)c3)sc2C1)[C@](O)(Cn1cncn1)c1ccc(F)cc1F`: 2 µg/mL (≈ 4.06 µM).

One may read the MIC as the lowest concentration found to suppress growth. The low end stands for greater potency, the high end for weaker potency.
